# Screens deposited in PubChem BioAssay by The Scripps Research Institute Molecular Screening Center.
# The list is not random: actives were taken first. Their share in the collection is about 1.8%.
# M5 PAM: human M5 muscarinic receptor positive allosteric modulators, primary screen, CHO-K1 cells, Fluo-8 calcium fluorescence; 360,000 tested, 0.3% active; activation, % at 3 µM; AID 624038, 2012; CHO-K1 hM5, ACh EC20 PAM; 0% = ACh EC20, 100% = ACh EC100;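 active means activation above the run cutoff, the mean activation of all test compounds plus 3 SD, cut at about 18% in these data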
# Target sequence (P08912 whole entry, looked up): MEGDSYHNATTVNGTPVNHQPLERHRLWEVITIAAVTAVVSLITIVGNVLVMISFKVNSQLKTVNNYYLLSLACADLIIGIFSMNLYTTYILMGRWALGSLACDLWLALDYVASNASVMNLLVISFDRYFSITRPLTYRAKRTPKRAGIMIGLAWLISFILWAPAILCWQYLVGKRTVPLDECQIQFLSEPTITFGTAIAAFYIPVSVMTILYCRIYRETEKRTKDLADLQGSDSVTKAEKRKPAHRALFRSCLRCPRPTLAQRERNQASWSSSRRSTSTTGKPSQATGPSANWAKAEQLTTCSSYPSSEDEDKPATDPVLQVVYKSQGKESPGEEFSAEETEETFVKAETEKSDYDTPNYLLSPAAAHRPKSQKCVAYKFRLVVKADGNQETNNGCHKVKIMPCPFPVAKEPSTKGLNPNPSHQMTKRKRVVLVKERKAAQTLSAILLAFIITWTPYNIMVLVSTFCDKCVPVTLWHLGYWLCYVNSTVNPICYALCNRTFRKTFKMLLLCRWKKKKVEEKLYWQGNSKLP
#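 Assay system: CHO-K1 hM5 cells / Incubation: Fluo-8 loading 80 min at 37 °C plus 30 min room temperature / Technique: Fluo-8 calcium dye fluorescence, kinetic read / Repeats: single replicate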
# CHRM4 PAM: human M4 muscarinic receptor positive allosteric modulators, primary screen, CHO-K1 cells, Fluo-8 calcium fluorescence | CHO-K1 hM4/Gqi5, ACh EC20; 0% = ACh EC20, 100% = maximal ACh | 360,000 tested, 0.4% active | activation, % at 3 µM | Muscarinic acetylcholine receptor M4 (Homo sapiens), P08173;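 active means activation above its plate's cutoff, the mean activation of sample wells plus 3 SD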
# CHRM4 antagonist: human M4 muscarinic receptor antagonists, primary screen, CHO cells, Fluo-8 calcium fluorescence; 360,000 tested, 0.73% active; inhibition, % at 3 µM; CHO-hM4 cells, ACh EC80; AID 624125, 2012;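 active means inhibition above its plate's cutoff, the mean inhibition of sample wells plus 3 SD, cut at about 27% in these data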
# M4 ag: human M4 muscarinic receptor agonists, primary screen, CHO-K1 cells, Fluo-8 calcium fluorescence; CHO-K1 hM4/Gqi5; vehicle 0%, full acetylcholine response 100%; activation, % at 3 µM; 360,000 tested, 0.14% active; Muscarinic acetylcholine receptor M4 (Homo sapiens), P08173;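 active means activation above the run mean over all test wells plus 3 SD, cut at about 32% in these data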;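 further: peak over basal fluorescence ratio per well then scaled between controls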
# CHRM5 antagonist: human M5 muscarinic receptor antagonists, primary screen, CHO cells, Fluo-8 calcium fluorescence; Muscarinic acetylcholine receptor M5 (Homo sapiens), P08912; CHO-hM5 cells, ACh EC80; inhibition, % at 3 µM; 360,000 tested, 0.59% active; AID 624040, 2012;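 active means inhibition above a per-plate cutoff, the mean of that plate's test compounds plus 3 SD, cut at about 27% in these data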
# M5 ag: human M5 muscarinic receptor agonists, primary screen, CHO-K1 cells, Fluo-8 calcium fluorescence | Muscarinic acetylcholine receptor M5 (Homo sapiens), P08912 | CHO-K1 hM5 cells; 0% DMSO wells, 100% maximal acetylcholine response | activation, % at 3 µM | 360,000 tested, 0.19% active | AID 624037, 2012;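 active means activation above the run's mean over test compounds plus 3 SD, cut at about 23% in these data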;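 further: signal is peak over basal fluorescence ratio across the kinetic read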
# Hits are given with their value; – = inactive.
SMILES,M5 PAM,CHRM4 PAM,CHRM4 antagonist,M4 ag,CHRM5 antagonist,M5 ag
COc1ccc(S(=O)(=O)N2CCCCC2)cc1NC(=O)c1cccc(S(=O)(=O)N2CC(C)OC(C)C2)c1 (stereo unspecified),–,–,–,–,–,–
CCn1c(CNc2ccc(Cl)cc2)nnc1SCC#N,–,–,–,–,–,–
COc1ccc(CCNc2ncnc3sccc23)cc1OC,–,–,40,–,48,–
COc1ccc(Nc2nc(N3CCCC3)c3ccccc3n2)cc1,–,–,–,–,–,–
CCC(C)N1CNc2c(c(=O)[nH]c(=S)n2-c2cccc(C)c2)C1 (stereo unspecified),23,–,–,–,35,–
N/C(=N\OC(=O)CCCOc1ccccc1)c1cccc([N+](=O)[O-])c1,–,–,–,–,–,–
Cc1ccc(NC(=O)CN(C)C(=O)c2ccc(NS(=O)(=O)c3cccc([N+](=O)[O-])c3)cc2)cc1,–,–,–,–,–,–
CCCc1cc(C(=O)OC)c2ccccc2n1,–,–,–,–,–,–
Cc1cc(C)c2nc(SCC(=O)NCC3CCCO3)c(C#N)cc2c1 (stereo unspecified),–,–,–,–,–,–
CC(=O)N1CCN(C23CC4CC(CC(C4)C2)C3)CC1,–,–,–,–,–,–
CCN1C(=O)[C@@H]2[C@@H](c3ccc(SC4CCCCC4)c(OC)c3)N3CCCC[C@@]3(C(=O)OC)[C@@H]2C1=O,–,–,–,–,–,–
Clc1ccc(-c2nnc3c4ccccc4nc(N4CCOCC4)n23)cc1Cl,–,–,–,–,–,–
COc1ccc(-c2csc(NC(=O)c3ccc(S(C)(=O)=O)cc3)n2)cc1,–,–,–,–,–,23
COc1ccc(C(=O)OCC(=O)Nc2c(C)cccc2C)c(OC)c1OC,–,–,–,–,–,–
CCOC(=O)[C@]12CCCC=C1N(Cc1ccc3c(c1)OCO3)C(=O)[C@H](CC(=O)NCCc1ccccc1OC)C2,–,–,–,–,–,–
Cc1sc[n+](CC(=O)c2ccc(Br)cc2)c1C,–,–,–,–,–,–
CCN(C[C@H]1N[C@@](Cc2ccccc2)(C(=O)OC)[C@H]2C(=O)N(C)C(=O)[C@@H]12)C(=O)Nc1ccccc1,–,–,–,–,–,–
COC(=O)/C=C1\S/C(=N/NC(=O)c2ccc(OC)cc2)NC1=O,–,–,–,–,30,–
COc1ccc(NC(=O)CN(C)C(=O)c2cccc(S(=O)(=O)N3CCN(c4ccc(F)cc4)CC3)c2)cc1,–,–,–,–,30,–
COc1ccc(NC(=O)CSc2nnnn2C)cc1,–,–,–,–,–,–
O=C(N/N=C/c1ccc(Cl)cc1Cl)c1n[nH]c2c1CCCC2,–,26,–,–,–,–
O=C(Cc1ccc(F)cc1)Nc1ccc(Cl)cn1,49,15,–,–,30,–
NCC1OC(n2cnc3c(N)ncnc32)CC1O (stereo unspecified),–,–,–,–,–,–
O=C(NCC(c1ccco1)N1CCCC1)c1ccc(S(=O)(=O)Nc2ccc(F)cc2)cc1 (stereo unspecified),–,–,–,–,–,–
O=C(CCc1ccccc1)NC(NC(=S)Nc1cccc(Cl)c1)C(Cl)(Cl)Cl (stereo unspecified),–,–,–,–,34.2,–
SMILES,M5 PAM,CHRM4 PAM,CHRM4 antagonist,M4 ag,CHRM5 antagonist,M5 ag
CN(C)C(=O)c1ccc(Cc2cn(C)c3ccccc23)nc1,–,–,–,–,–,–
COCC(=O)NNS(=O)(=O)c1ccccc1[N+](=O)[O-],19.7,–,–,–,–,–
Clc1cccc(CNc2ccn3nc(-c4ccccc4)cc3n2)c1,–,16,–,–,–,–
Cc1ccc2c(Cl)cc(Cl)c(OCC(=O)NCCc3ccccn3)c2n1,–,–,77,–,–,–
CCOC(=O)C1(CCCc2ccccc2)CCN(C2CCSCC2)CC1,–,–,–,–,29.9,–
CCOC(=O)c1ccc(NC(=S)NCCc2ccccc2F)cc1,–,–,29,–,30,–
COCCNC(=O)C1(C)CCCN(C(=O)c2cccc3ccccc23)C1 (stereo unspecified),–,–,–,–,29.7,–
Cc1ccc(C)c(N2CCN(c3ccc4cc(S(=O)(=O)N5CCCCC5)ccc4n3)CC2)c1,18,–,–,–,–,–
Cc1noc(C)c1CSc1ccccc1C(=O)Nc1nccs1,30,–,–,–,–,–
Clc1ccc(OCc2nc(-c3ccccn3)no2)c(Br)c1,–,–,–,–,–,–
O=C(Nc1ccccc1)C(=O)Nc1ccc2c(c1)N(C(=O)C1CC1)CCC2,–,17.4,–,–,–,–
OCC1(Cc2ccccc2)CCCN(Cc2cn[nH]c2-c2ccccc2)C1 (stereo unspecified),–,–,–,–,32,–
COc1ccccc1-n1c(SCC(=O)Nc2ccc(NC(C)=O)cc2)nc2c([nH]c3ccccc32)c1=O,–,–,–,–,–,–
CCC1CCCCN1C(=O)c1ccc([N+](=O)[O-])o1 (stereo unspecified),–,–,–,–,–,–
O=C(NCCCN1CCOCC1)C(=O)NCc1ccc(Cl)cc1,–,–,–,–,–,–
Cc1ccc(NS(=O)(=O)c2ccc(C(=O)N3CC(C)OC(C)C3)cc2)cc1 (stereo unspecified),–,–,–,–,–,31
Cc1ccc2nc(-c3ccc(Cl)cc3)c(Cc3cccc(Cl)c3)n2c1,–,–,–,–,–,–
Cc1ccc2nc3c(cc2c1)c(C)nn3-c1ccccc1,–,31,–,–,–,–
COc1ccc(C(=O)N/C(=C\c2ccccc2)C(=O)N2CCOCC2)cc1,–,19,–,–,–,–
CCNc1nc(NC(C)(C)C)nc(N(C#N)CC)n1,–,–,61,–,–,–
O=C(C=Cc1ccc2c(c1)OCO2)c1ccccc1,–,–,–,–,–,–
CN1CCN(c2ccc([N+](=O)[O-])cc2C(=O)c2ccc(Br)cc2)CC1,–,–,–,–,37,–
CC(C)n1cnc2c(N(C)c3ccccc3)nc(N(CCN(C)C)Cc3ccccc3)nc21,–,–,–,–,34,–
